{"source": "ChEMBL document CHEMBL1629613", "about": "“Klebsiella pneumoniae OmpA confers resistance to antimicrobial peptides” (2009)", "key": {"Klebsiella pneumoniae [1]": {"test_system": "Klebsiella pneumoniae", "test": "Antimicrobial activity against Klebsiella pneumoniae 52145", "assay_type": "functional"}, "Klebsiella pneumoniae [2]": {"test_system": "Klebsiella pneumoniae", "test": "Antimicrobial activity against Klebsiella pneumoniae 52145 at 100 ug/disk by disk diffusion method", "assay_type": "functional, organism-based", "outline": "(§1)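 Disk diffusion with SDS at 100 µg per disk.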"}, "Klebsiella pneumoniae [3]": {"test_system": "Klebsiella pneumoniae", "test": "Antimicrobial activity against Klebsiella pneumoniae 52OmpA2 at 100 ug/disk by disk diffusion method", "assay_type": "functional, organism-based", "outline": "as §1"}, "Klebsiella pneumoniae [4]": {"test_system": "Klebsiella pneumoniae", "test": "Antimicrobial activity against Klebsiella pneumoniae 52OmpA2 at 80 ug/disk by disk diffusion method", "assay_type": "functional", "conditions": "52OmpA2, read-out: IZ", "outline": "(§2)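 Disk diffusion with novobiocin at 80 µg per disk. The diffusion halo was measured in cm and reported as mean ± error, with groups compared by P value.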"}, "Klebsiella pneumoniae [5]": {"test_system": "Klebsiella pneumoniae", "test": "Antimicrobial activity against Klebsiella pneumoniae 52OmpA2Com", "assay_type": "functional"}, "Klebsiella pneumoniae [6]": {"test_system": "Klebsiella pneumoniae", "test": "Binding affinity to Klebsiella pneumoniae 52145 outer membrane assessed as amount of peptide bound at 16 ug/ml after 30 mins", "outline": "(§3)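 Bacteria were incubated with the peptide for 30 min, and the amount of peptide bound was then determined, expressed in µg/ml. Strains were compared by two-tailed t test.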"}, "Klebsiella pneumoniae [7]": {"test_system": "Klebsiella pneumoniae", "test": "Binding affinity to wcaK2-deficient Klebsiella pneumoniae 52OmpA2 lipopolysaccharide assessed as amount of peptide bound at 16 ug/ml after 30 mins", "outline": "(§4)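 LPS was purified from capsule (CPS) mutants to avoid copurifying capsule. LPS at 50 µg/ml was incubated with polymyxin B at 16 µg/ml for 30 min, and the bound peptide was measured in µg/ml.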"}, "Klebsiella pneumoniae [8]": {"test_system": "Klebsiella pneumoniae", "test": "Binding affinity to wcaK2-deficient Klebsiella pneumoniae 52145 lipopolysaccharide assessed as amount of peptide bound at 16 ug/ml after 30 mins", "outline": "as §4"}, "Klebsiella pneumoniae [9]": {"test_system": "Klebsiella pneumoniae", "test": "Antimicrobial activity against Klebsiella pneumoniae 52OmpA2 assessed as decrease in bacterial survival after 1 hr", "assay_type": "functional, organism-based", "outline": "(§5)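 Bacterial survival assay: cells were exposed to polymyxin B or protamine for 1 h, or to HNP-1 at a fixed 20 µg/ml for 3 h, and surviving bacteria were then counted. Polymyxin B curves are the mean ± SD of six samples from three independently grown batches. HNP-1 data are the mean ± SD of three experiments, each run in duplicate. Strains were compared by two-tailed t test.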"}, "Klebsiella pneumoniae [10]": {"test_system": "Klebsiella pneumoniae", "test": "Antimicrobial activity against Klebsiella pneumoniae 52145 assessed as decrease in bacterial survival after 1 hr", "assay_type": "functional, organism-based", "outline": "as §5"}, "Klebsiella pneumoniae [11]": {"test_system": "Klebsiella pneumoniae", "test": "Antimicrobial activity against Klebsiella pneumoniae 52OmpA2 assessed as induction of bacterial wall damage by propidium iodide staining-based fluorescence spectroscopy", "assay_type": "functional, organism-based"}, "Klebsiella pneumoniae [12]": {"test_system": "Klebsiella pneumoniae", "test": "Antimicrobial activity against Klebsiella pneumoniae 52145 assessed as decrease in bacterial survival at 1 ug/ml pre-exposed for 1 hr during growth phase", "assay_type": "functional, organism-based", "outline": "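Cells were pretreated during growth with polymyxin B (final 1 µg/ml, 1 h), washed, and then tested for polymyxin B susceptibility by the same survival assay, alongside untreated cells. Values are the mean ± SD of six samples from three independently grown batches. Pretreated and untreated cells were compared by two-tailed t test.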"}, "Klebsiella pneumoniae [13]": {"test_system": "Klebsiella pneumoniae", "test": "Antimicrobial activity against Klebsiella pneumoniae 52OmpAK36 harboring OmpA K36 mutant gene assessed as decrease in bacterial survival after 1 hr by coomassie blue staining", "assay_type": "functional, organism-based"}, "Klebsiella pneumoniae [14]": {"test_system": "Klebsiella pneumoniae", "test": "Antimicrobial activity against Klebsiella pneumoniae 52OmpA2Com by Etest", "assay_type": "functional, organism-based"}, "Klebsiella pneumoniae [15]": {"test_system": "Klebsiella pneumoniae", "test": "Antimicrobial activity against Klebsiella pneumoniae 52145 assessed as induction of bacterial wall damage by propidium iodide staining-based fluorescence spectroscopy", "assay_type": "functional, organism-based"}, "Klebsiella pneumoniae [16]": {"test_system": "Klebsiella pneumoniae", "test": "Antimicrobial activity against Klebsiella pneumoniae 52145 by Etest", "assay_type": "functional, organism-based"}, "Klebsiella pneumoniae [17]": {"test_system": "Klebsiella pneumoniae", "test": "Antimicrobial activity against wcaK2-deficient Klebsiella pneumoniae 52OmpA2 assessed as decrease in bacterial survival", "assay_type": "functional, organism-based", "outline": "as §5"}, "Klebsiella pneumoniae [18]": {"test_system": "Klebsiella pneumoniae", "test": "Binding affinity to Klebsiella pneumoniae 52OmpA2 outer membrane assessed as amount of peptide bound at 16 ug/ml after 30 mins", "outline": "as §3"}, "Klebsiella pneumoniae [19]": {"test_system": "Klebsiella pneumoniae", "test": "Antimicrobial activity against Klebsiella pneumoniae 52OmpA2 by Etest", "assay_type": "functional, organism-based"}, "Klebsiella pneumoniae [20]": {"test_system": "Klebsiella pneumoniae", "test": "Antimicrobial activity against Klebsiella pneumoniae 52145 at 80 ug/disk by disk diffusion method", "assay_type": "functional, organism-based", "outline": "as §2"}, "Klebsiella pneumoniae [21]": {"test_system": "Klebsiella pneumoniae", "test": "Antimicrobial activity against wcaK2-deficient Klebsiella pneumoniae 52145 assessed as decrease in bacterial survival", "assay_type": "functional, organism-based", "outline": "as §5"}, "Klebsiella pneumoniae [22]": {"test_system": "Klebsiella pneumoniae", "test": "Antimicrobial activity against Klebsiella pneumoniae 52OmpA2Com assessed as decrease in bacterial survival after 1 hr", "assay_type": "functional, organism-based", "outline": "as §5"}}, "note": "Activity calls are given as the source filed them. The calls are words filed in the database; no cut-off is given here.", "data": [{"compound": "CC1(C)S[C@@H]2[C@H](NC(=O)[C@H](N)c3ccc(O)cc3)C(=O)N2[C@H]1C(=O)O", "note": "[AMOXICILLIN]", "values": [{"measurement": "MIC", "setting": "Klebsiella pneumoniae [1]", "value": 2, "unit": "µg/mL"}]}, {"compound": "CO/N=C(\\C(=O)N[C@@H]1C(=O)N2C(C(=O)O)=C(COC(C)=O)CS[C@H]12)c1csc(N)n1", "note": "[CEFOTAXIME]", "values": [{"measurement": "MIC", "setting": "Klebsiella pneumoniae [1]", "value": 0.05, "unit": "µg/mL"}]}, {"compound": "O=C(O)c1cn(C2CC2)c2cc(N3CCNCC3)c(F)cc2c1=O", "note": "[CIPROFLOXACIN]", "values": [{"measurement": "MIC", "setting": "Klebsiella pneumoniae [1]", "value": 0.05, "unit": "µg/mL"}]}, {"compound": "C[C@@H](O)[C@H]1C(=O)N2C(C(=O)O)=C(SCCNC=N)C[C@H]12", "note": "[IMIPENEM ANHYDROUS]", "values": [{"measurement": "MIC", "setting": "Klebsiella pneumoniae [1]", "value": 0.05, "unit": "µg/mL"}]}, {"compound": "CO[C@@H]1[C@@H](OC(N)=O)[C@@H](O)[C@H](Oc2ccc3c(O)c(NC(=O)c4ccc(O)c(CC=C(C)C)c4)c(=O)oc3c2C)OC1(C)C", "note": "[NOVOBIOCIN]", "values": [{"measurement": "Activity", "setting": "Klebsiella pneumoniae [2]", "value": "inactive"}, {"measurement": "Activity", "setting": "Klebsiella pneumoniae [3]", "value": "inactive"}, {"measurement": "zone of inhibition at 80 µg/disc", "setting": "Klebsiella pneumoniae [4]", "value": 8.5, "unit": "mm"}]}, {"compound": "GENTAMICIN", "values": [{"measurement": "MIC", "setting": "Klebsiella pneumoniae [1]", "value": 0.15, "unit": "µg/mL"}, {"measurement": "MIC", "setting": "Klebsiella pneumoniae [5]", "value": 0.15, "unit": "µg/mL"}]}, {"compound": "POLYMYXIN B", "values": [{"measurement": "Activity", "setting": "Klebsiella pneumoniae [6]", "value": 7.4, "unit": "µg/mL"}, {"measurement": "Activity", "setting": "Klebsiella pneumoniae [7]", "value": 4.4, "unit": "µg/mL"}, {"measurement": "Activity", "setting": "Klebsiella pneumoniae [8]", "value": 4.8, "unit": "µg/mL"}, {"measurement": "inhibition", "setting": "Klebsiella pneumoniae [9]", "value": "Active"}, {"measurement": "Activity", "setting": "Klebsiella pneumoniae [10]", "value": "inactive"}, {"measurement": "Activity", "setting": "Klebsiella pneumoniae [11]", "value": "inactive"}, {"measurement": "Activity", "setting": "Klebsiella pneumoniae [12]", "value": "inactive"}, {"measurement": "inhibition", "setting": "Klebsiella pneumoniae [13]", "value": "inactive"}, {"measurement": "MIC", "setting": "Klebsiella pneumoniae [14]", "value": 0.75, "unit": "µg/mL"}, {"measurement": "Activity", "setting": "Klebsiella pneumoniae [15]", "value": "inactive"}, {"measurement": "MIC", "setting": "Klebsiella pneumoniae [16]", "value": 0.75, "unit": "µg/mL"}, {"measurement": "inhibition", "setting": "Klebsiella pneumoniae [17]", "value": "Active"}, {"measurement": "Activity", "setting": "Klebsiella pneumoniae [18]", "value": 8.1, "unit": "µg/mL"}, {"measurement": "MIC", "setting": "Klebsiella pneumoniae [19]", "value": 0.31, "unit": "µg/mL"}, {"measurement": "inhibition zone (IZ)", "setting": "Klebsiella pneumoniae [20]", "value": 9, "unit": "mm"}, {"measurement": "inhibition", "setting": "Klebsiella pneumoniae [21]", "value": "Active"}, {"measurement": "Activity", "setting": "Klebsiella pneumoniae [22]", "value": "Active"}]}]}
